Measured values: ChEMBL document CHEMBL1795280, “Design, synthesis and activity of a potent, selective series of N-aryl pyridinone inhibitors of p38 kinase” (Bioorg Med Chem Lett, 2011)

molecular target: Mitogen-activated protein kinase 14 (Homo sapiens, UniProt Q16539); experiment: Inhibition of p38alpha assessed as phosphorylation of […] after 60 mins by fluorescence assay
In short: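 Cascade assay in which activated p38α (6 pM final) activates unactivated MK2 (1 nM), which phosphorylates FITC-labelled Hsp27 peptide (1 nM) with […]. Inhibitor 0.2–10,000 nM. Room temperature, 60 min, EDTA quench. Phospho-peptide quantified by Caliper LabChip; IC50.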

Mitogen-activated protein kinase 14, sequence (Q16539 whole entry): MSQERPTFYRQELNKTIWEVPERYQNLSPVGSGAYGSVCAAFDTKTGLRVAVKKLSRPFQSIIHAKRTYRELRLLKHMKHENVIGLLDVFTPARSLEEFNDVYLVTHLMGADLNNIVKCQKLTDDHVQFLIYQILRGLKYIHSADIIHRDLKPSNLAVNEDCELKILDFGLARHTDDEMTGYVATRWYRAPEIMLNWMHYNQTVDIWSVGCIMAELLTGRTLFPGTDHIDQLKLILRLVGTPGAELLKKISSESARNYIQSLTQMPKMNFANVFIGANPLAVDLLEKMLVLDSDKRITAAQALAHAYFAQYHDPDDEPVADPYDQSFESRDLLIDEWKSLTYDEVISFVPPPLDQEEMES

SMILES | IC50 [µM]
Cc1cc(OCc2ccc(F)cc2F)c(Br)c(=O)n1-c1cccc(CNC(N)=O)c1 | 0.251
Cc1cc(OCc2ccccc2)c(Br)c(=O)n1-c1c(Cl)cccc1Cl | 0.03
Cc1cc(OCc2ccc(F)cc2F)c(Br)c(=O)n1-c1ccc(CNC(N)=O)cc1 | 0.142
Cc1cc(OCc2ccc(F)cc2F)c(Br)c(=O)n1-c1ccc(CN)cc1 | 0.051
CNC(=O)c1ccc(-n2c(C)cc(OCc3ccc(F)cc3F)c(Br)c2=O)cc1 | 0.126
Cc1cc(OCc2ccc(F)cc2F)c(Br)c(=O)n1-c1cccc(CNC(=O)CO)c1 | 0.175
Cc1cc(OCc2ccc(F)cc2F)c(Cl)c(=O)n1-c1c(F)cc(N2CCN(C)CC2)cc1F | 0.023
Cc1cc(OCc2ccc(F)cc2F)c(Br)c(=O)n1-c1cccc(CNC(=O)CN)c1 | 0.261
Cc1cc(OCc2ccc(F)cc2F)c(Br)c(=O)n1-c1cccc(CN)c1 | 0.681
Cc1cc(OCc2ccc(F)cc2F)c(Br)c(=O)n1-c1ccc(C(N)=O)cc1 | 0.122

These reach a lower IC50. Values come first.

IC50 [µM] | SMILES
0.008 | CN(C)Cc1cc(OCc2ccc(F)cc2F)c(Cl)c(=O)n1-c1c(F)cccc1F
0.003 | Cc1cc(OCc2ccc(F)cc2F)c(Br)c(=O)n1-c1c(F)cc(OCC(N)=O)cc1F
0.014 | Cc1cc(OCc2ccc(F)cc2F)c(Br)c(=O)n1-c1c(F)cc(N2CCN(C)CC2)cc1F
0.008 | Cc1cc(OCc2ccc(F)cc2F)c(Br)c(=O)n1-c1c(F)cc(N(C)C)cc1F
0.006 | Cc1cc(OCc2ccc(F)cc2)c(Br)c(=O)n1-c1c(Cl)cccc1Cl
